Screens: PubChem, several laboratories
In the library only some 10% were active in any assay of this set; here they are far more common.
WT yeast gro inh: growth inhibition of WT strain, primary screen, mitochondrial fusion inhibitor project, WT and mutant strains, chemical genetic. mitochondrial fusion phenotypic screen. inhibition, % at 10 µM. hit rate 2.1% among 190,000; in the data active = inhibition above about 58%; tested in S. cerevisiae
PMI activator: activators of human PMI, primary screen, biochemical, fluorescence intensity, near-Km mannose 6-phosphate; purified human PMI, coupled resazurin fluorescence, 20 min; stronger effect = higher value; 1 = vehicle control, 0 substrate-free wells; activation factor at 20 µM; Mannose-6-phosphate isomerase (Homo sapiens), P34949; hit rate 0.005% among 190,000;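 active = activation factor of 2 or more at 20 µM, relative to plate controls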
Target sequence (P34949 whole entry, looked up): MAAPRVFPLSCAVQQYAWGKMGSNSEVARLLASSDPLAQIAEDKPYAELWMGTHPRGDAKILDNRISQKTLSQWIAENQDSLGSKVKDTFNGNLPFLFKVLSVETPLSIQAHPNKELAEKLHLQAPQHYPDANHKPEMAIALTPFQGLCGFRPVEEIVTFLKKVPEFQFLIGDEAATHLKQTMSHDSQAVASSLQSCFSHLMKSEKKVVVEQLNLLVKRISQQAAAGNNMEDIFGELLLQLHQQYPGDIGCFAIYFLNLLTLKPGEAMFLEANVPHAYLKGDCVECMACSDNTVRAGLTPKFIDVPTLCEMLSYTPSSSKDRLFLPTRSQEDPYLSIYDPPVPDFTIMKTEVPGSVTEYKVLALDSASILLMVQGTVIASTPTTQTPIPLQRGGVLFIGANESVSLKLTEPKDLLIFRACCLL
PMI act hi M6P: human PMI activators, high substrate, primary screen, biochemical, fluorescence intensity, near-saturating mannose 6-phosphate; Mannose-6-phosphate isomerase (Homo sapiens), P34949; coupled PMI enzyme assay, resazurin fluorescence, 20 min; stronger effect = higher value; 1 = untreated enzyme, 0 = substrate-free blank; activation factor at 20 µM; hit rate 0.34% among 190,000; AID 1216, 2008;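 active = activation factor of 2 or more at 20 µM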
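Material: human phosphomannose isomerase with PGI, G6PDH, diaphorase coupling enzymes / Reagent: Man-6-P substrate 1.0 mM / Dosing: single compound dose of 20 µM, 1% DMSO final / Incubation: enzyme reaction with compound 20 min at room temperature / Signal: resorufin fluorescence (Ex 544/Em 590 nm) from resazurin via diaphorase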
Lmaj promast: Leishmania major promastigote growth inhibition, primary screen; Leishmania major promastigotes, resazurin fluorescence viability; inhibition, % at 10 µM; hit rate 9% among 200,000; AID 1063, 2008; in the data active = inhibition above about 50%;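 note: promastigotes grown with compound for 44 hours at 28 °C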
Diaphorase act: compounds boosting diaphorase resazurin reduction – biochemical, uHTS, resorufin fluorescence, counter-screen for diaphorase-coupled primary assays, primary screen. Diaphorase/resazurin coupled assay, 16 min; stronger effect = higher value; 1 = vehicle wells, 0 = NADH-free wells. activation factor at 20 µM. hit rate 0.005% among 190,000;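 active = diaphorase activity raised at least twofold by the compound at 20 µM; inactive = activation factor below 2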
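Material: purified diaphorase enzyme from Clostridium kluyveri / Medium: HEPES pH 7.4 buffer with MgCl2 and Tween 20 / Schedule: enzyme reaction of 16 min at room temperature / Measured by: resorufin fluorescence, excitation 544 nm, emission 590 nm / Evaluation: rise in resorufin formation, marking diaphorase activation or chemical reduction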
L major 1uM: Leishmania major promastigote growth inhibition, confirmation, 1 µM repeat of primary hits; L. major promastigote growth, resazurin fluorescence, 48 h; shares compounds with Lmaj promast; hit rate 13% among 1,100; inhibition, % at 1 µM;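 active = inhibition above about 50% in both repeat tests, limit read from the data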
Large screens that a line does not name were inactive (follow-up assays come after a bar, where shown).

CN1CCN(C(=S)SCc2nc(N)nc(Nc3ccc(F)cc3)n2)CC1	none
COc1cc(/C=C2\C(=O)ON=C2c2ccccc2)cc(Cl)c1O	Lmaj promast 50 | L major 1uM inactive
CCc1ccc(N=c2c([N+](=O)[O-])nn(-c3ccc4c(c3)OCCO4)n2O)cc1	none
COc1ccc(S(=O)(=O)Nc2ccc(C)cc2)cc1N(C)S(=O)(=O)c1ccc(Cl)cc1	Lmaj promast 99 | L major 1uM inactive
COc1ccc(NC(=O)/C(Cl)=C(/Cl)S(=O)Cc2ccccc2Cl)cn1 (stereo not given)	Lmaj promast 101 | L major 1uM 100
COc1ccccc1Oc1cc(C#N)c(C#N)cc1-n1nnc2ccccc21	Lmaj promast 98 | L major 1uM inactive
COc1ccc(N2C3=[N+](CC2(C)O)c2ccccc2CC3)cc1 (stereo not given)	Lmaj promast 90 | L major 1uM inactive
CCCc1nc2ccccc2c(C(=O)OC(C)C(=O)NCc2ccc3c(c2)OCO3)c1CC (stereo not given)	none
Cc1cc(NC(=O)c2ccccc2F)nc2c1c(=O)oc1ccccc12	none
COCCNC(=S)N1CCc2cc(OC)c(OC)cc2C1COc1ccc(C(C)C)cc1 (stereo not given)	none
Cc1c(CCOC(=O)CC23CC4CC(CC(C4)C2)C3)sc[n+]1CC(=O)c1ccccc1	Lmaj promast 91 | L major 1uM inactive
Cn1c(=O)c(=O)n(C)c2cc(S(=O)(=O)N3CCC(N4CCCCC4)CC3)ccc21	none (no result: WT yeast gro inh, PMI activator, PMI act hi M6P, Diaphorase act)
COc1ccccc1NS(=O)(=O)c1cccc(C(=O)NCc2ccco2)c1	none
Fc1cccc(NC(=S)NCc2ccc(Cl)cc2)c1	Lmaj promast 70 | L major 1uM inactive
COC(=O)CCCCCCCCCC[N+]1(C)CCCCC1	none
CN(C)CC/C=C1/c2ccccc2COc2ccccc21	none (no result: Lmaj promast)
Cc1ccc(C2CC(=O)c3cnn(-c4nc(C)cc(C)n4)c3C2)cc1 (stereo not given)	Lmaj promast 74.8 | L major 1uM inactive
O=C(CN1CCOCC1)N(c1ccccc1)c1ccc2ccccc2c1	none
CCCc1nc2ccc(NC(=O)c3cccs3)cc2c(=O)n1Cc1ccc(Cl)cc1	Lmaj promast 72 | L major 1uM inactive
S=C(NCc1ccco1)NCC1CCCO1 (stereo not given)	none
CCC(=O)N(C)/C=C1\Sc2ccccc2C1=O	none
CCCCSc1nnc(-c2ccc(C)cc2)c2ccccc12	WT yeast gro inh 78, Lmaj promast 91 | L major 1uM inactive
O=C(CN1CCCCC1)N1CCCc2c1c(=O)oc1ccc(OCc3ccccc3)cc21	Lmaj promast 67 | L major 1uM inactive
Clc1ccc(-c2csc3ncnc(Cl)c23)cc1	none
CN(Cc1cnn(C)c1)C(=O)C1CCCCC1C(=O)O (stereo not given)	Lmaj promast 53.7 | L major 1uM inactive
Cn1nc(C(F)(F)F)c2cc(NC(=O)OCc3ccc(C(C)(C)C)cc3)sc21	Lmaj promast 97.5 | L major 1uM inactive
CC(=O)Oc1ccc2ccccc2c1C(NC(=O)Cc1ccccc1)c1ccccc1Cl (stereo not given)	Lmaj promast 55 | L major 1uM inactive
CCCn1c(/N=C/c2ccc3c(c2)OCO3)nc2ccccc21	none
COc1cc(-c2c(C#N)c(N)nc(SCc3ccncc3)c2C#N)cc(OC)c1OC	Lmaj promast 98 | L major 1uM 61
CNc1c([N+](=O)[O-])cnn1-c1ccccn1	none
O=C(NC(=S)N1CCN(C(c2ccccc2)c2ccccc2)CC1)c1ccc(S(=O)(=O)N2CCOCC2)cc1	Lmaj promast 99 | L major 1uM inactive
CCCCNC(=O)c1cccnc1SCC(=O)Nc1ccccc1OC	none
CS(=O)(=O)Nc1ccc(C2=NN(C(=O)c3ccco3)C(c3ccccc3F)C2)cc1 (stereo not given)	none
O=C(c1ccc(Cn2c(=O)[nH]c3ccccc3c2=O)cc1)N1CCN(c2ccccc2)CC1	Lmaj promast 94 | L major 1uM inactive
Cc1ccc(-n2nc(C(=O)N/N=C/c3cccc(C(F)(F)F)c3)c3ccccc3c2=O)cc1C	none
O=C(CCNC(=O)c1ccccc1Cl)NC1=NCCS1	none
CC(C)(C)c1ccc(OCCNC(=O)c2ncn[nH]2)cc1	Lmaj promast 70 | L major 1uM inactive
O=C(O)CC(NC(=S)NCc1ccccc1)C(=O)O (stereo not given)	Lmaj promast 80 | L major 1uM inactive
FC(F)(F)c1nc(-c2ccncc2)ncc1-c1nnnn1-c1ccccc1	Lmaj promast 61 | L major 1uM inactive
O=C(/C=C/c1ccccc1F)c1cccc([N+](=O)[O-])c1	none
O=[N+]([O-])c1cc([N+](=O)[O-])c2n[nH]c(-c3ccccc3)c2c1	Lmaj promast 98 | L major 1uM 53
CCn1c(SCC(=O)N2CCOCC2)nc2oc3c(Cl)cc(Cl)cc3c(=O)c2c1=O	Lmaj promast 72 | L major 1uM inactive
CC(=O)O[C@@H]1C[C@H]2C(C)(C)C(=O)C=C[C@]2(C)[C@H]2CC[C@@]3(C)[C@H](c4ccoc4)OC(=O)[C@H]4O[C@]43[C@@]21C	Lmaj promast 100 | L major 1uM 94
CCN(CC)S(=O)(=O)c1cc([N+](=O)[O-])ccc1NNC(=O)Nc1ccc(F)cc1	none
CCN(CC)c1ccc(-c2nn3c(-c4n[nH]c5c4CCC5)nnc3s2)cc1	Lmaj promast 62 | L major 1uM inactive
Cc1ccc(-c2nc3cccnc3s2)cc1NC(=O)C1c2ccccc2Oc2ccccc21	none
Cc1[nH]nc(N=Cc2c(O)n(C)c(=O)n(C)c2=O)c1-c1ccccc1	none (no result: WT yeast gro inh, Lmaj promast)
CCOC(=O)c1cnn(-c2nc(SC)nc3sc4c(c23)CCCC4)c1N	Lmaj promast 59.7 | L major 1uM inactive
COc1ccccc1OC1OC2COC(c3ccco3)OC2C(O)C1NC(C)=O (stereo not given)	Lmaj promast 65.2 | L major 1uM inactive
CCN(CC)CCOC(=O)C12CC3CC(CC(C3)C1)C2	Lmaj promast 97 | L major 1uM inactive
CC1=Nc2ccccc2/C1=C/c1sc(=N)n(-c2nccs2)c1O	Lmaj promast 100 | L major 1uM inactive
CCOC(=O)Cc1cc(-c2ccc(F)cc2)nc2ccc3ccccc3c12	Lmaj promast 68 | L major 1uM inactive
CN(Cc1nc(-c2ccc(C(F)(F)F)cc2)no1)C1CCOCC1	none
O=C(Nc1cccc(S(=O)(=O)NC2=NCCCCC2)c1)c1cc(-c2ccc(Cl)cc2)nc2ccccc12	none
CC(C)(C)C(=O)/C=c1\[nH]c(=O)/c(=C\c2ccc(F)cc2)s1	Lmaj promast 73 | L major 1uM inactive
CCOc1ccc(C2CC(c3cccc(OC)c3OC)n3nnnc3N2)cc1Cl (stereo not given)	none
O=C(c1sc2ccccc2c1Cl)N(Cc1ccccc1Cl)C1CCS(=O)(=O)C1 (stereo not given)	Lmaj promast 100 | L major 1uM inactive
OC12CCCCC1C(c1ccc3c(c1)OCO3)N(Cc1ccccc1F)CC2 (stereo not given)	Lmaj promast 60 | L major 1uM inactive
O=C1CC(SC(=Nc2ccccc2)Nc2ccccc2)C(=O)N1c1cccc2ccccc12 (stereo not given)	none
Nc1nsc2ccccc12	Lmaj promast 100.4 | L major 1uM 95.1
Cn1c(CSCc2ccc(Cl)c(Cl)c2)n[nH]c1=S	none
